Converted amounts (≈) assume the structure as drawn. The source made the active and inactive calls. The rule behind the calls is not given here.
How the values were obtained:
[1] = tested on: Rhizopus arrhizus; assay: Antifungal activity against drug-susceptible Rhizopus oryzae UTHSC 03-511 after 24 to 48 hrs; type: functional
Summary of the method: (§1)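 Minimum fungicidal concentration: 20 µl from each microdilution well showing complete inhibition (optically clear) plated on potato dextrose agar, incubated 35°C for 24 to 48 h; MFC taken as lowest drug concentration giving no growth.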

[2] = tested on: Rhizopus arrhizus; assay: Antifungal activity against drug-susceptible Rhizopus oryzae UTHSC 03-511 by broth microdilution method; type: functional
Summary of the method: (§2)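 CLSI broth microdilution for filamentous fungi (M38-A2); MIC recorded in µg/ml against clinical isolates; breakpoints applied at 24 h.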

[3] = tested on: Rhizopus arrhizus; assay: Antifungal activity against drug-susceptible Rhizopus oryzae UTHSC 06-4152 by broth microdilution method; type: functional
Summary of the method: (§3)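 Posaconazole MIC in ug/ml, determined by broth microdilution following the CLSI guidelines for moulds (M38-A2).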

[4] = tested on: Rhizopus arrhizus; assay: Antifungal activity against drug-intermediate Rhizopus oryzae UTHSC 05-114 at 5 ug by disk diffusion assay; type: functional; conditions: read-out: DIZ
Summary of the method: (§4)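 Neo-Sensitabs tablet diffusion on Mueller-Hinton agar, following the guidelines for molds. Tablets were 9 mm in diameter and held 5 µg of drug. The read-out was inhibition zone diameter in mm.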

[5] = tested on: Rhizopus arrhizus; assay: Antifungal activity against drug-susceptible Rhizopus oryzae UTHSC 03-1826 after 24 to 48 hrs; type: functional
[6] = tested on: Rhizopus arrhizus; assay: Antifungal activity against drug-susceptible Rhizopus oryzae UTHSC 04-1613 by broth microdilution method; type: functional; summary of the method: as §2
[7] = tested on: Rhizopus arrhizus; assay: Antifungal activity against drug-susceptible Rhizopus oryzae UTHSC 06-2457 after 24 to 48 hrs; type: functional
Summary of the method: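 Minimum fungicidal concentration taken from the broth microdilution plates. From each well with complete inhibition (optically clear), 20 ul is plated on potato dextrose agar. Plates are incubated at 35°C for 24 to 48 h. The MFC is the lowest drug concentration giving no growth.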

[8] = tested on: Rhizopus arrhizus; assay: Antifungal activity against drug-susceptible Rhizopus oryzae UTHSC 03-228 by broth microdilution method; type: functional
Summary of the method: (§5)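 Broth microdilution MIC in µg/ml, run per the CLSI (formerly NCCLS) guideline for filamentous fungi, M38-A2.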

[9] = tested on: Rhizopus arrhizus; assay: Antifungal activity against drug-susceptible Rhizopus oryzae UTHSC 05-197 after 24 to 48 hrs; type: functional; summary of the method: as §1
[10] = tested on: Rhizopus arrhizus; assay: Antifungal activity against drug-susceptible Rhizopus oryzae UTHSC 06-1301 at 5 ug by disk diffusion assay; type: functional; conditions: read-out: DIZ
Summary of the method: (§6)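 Neo-Sensitabs tablet diffusion on Mueller-Hinton agar, run per the mould guidelines. Tablets are 9 mm in diameter and carry 5 ug posaconazole. The read-out is the inhibition zone diameter in mm.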

[11] = tested on: Rhizopus arrhizus; assay: Antifungal activity against drug-susceptible Rhizopus oryzae UTHSC 05-1817 after 24 to 48 hrs; type: functional; summary of the method: as §1
[12] = tested on: Rhizopus arrhizus; assay: Antifungal activity against drug-intermediate Rhizopus oryzae UTHSC 05-114 after 24 to 48 hrs; type: functional
[13] = tested on: Rhizopus arrhizus; assay: Antifungal activity against drug-intermediate Rhizopus oryzae UTHSC 05-3032 after 24 to 48 hrs; type: functional
[14] = tested on: Rhizopus arrhizus; assay: Antifungal activity against drug-susceptible Rhizopus oryzae UTHSC 03-2970 after 24 to 48 hrs; type: functional
[15] = tested on: Rhizopus arrhizus; assay: Antifungal activity against drug-susceptible Rhizopus oryzae UTHSC 05-2447 by broth microdilution method; type: functional; summary of the method: as §2
[16] = tested on: Rhizopus arrhizus; assay: Antifungal activity against drug-susceptible Rhizopus oryzae UTHSC 06-4035 at 5 ug by disk diffusion assay; type: functional; conditions: read-out: DIZ; summary of the method: as §6
[17] = tested on: Rhizopus arrhizus; assay: Antifungal activity against drug-susceptible Rhizopus oryzae UTHSC 04-278 by broth microdilution method; type: functional; summary of the method: as §2
[18] = tested on: Rhizopus arrhizus; assay: Antifungal activity against drug-susceptible Rhizopus oryzae UTHSC 06-1351 at 5 ug by disk diffusion assay; type: functional; conditions: read-out: DIZ; summary of the method: as §6
[19] = tested on: Rhizopus arrhizus; assay: Antifungal activity against drug-intermediate Rhizopus oryzae UTHSC 05-3032 by broth microdilution method; type: functional; summary of the method: as §5
[20] = tested on: Rhizopus arrhizus; assay: Antifungal activity against drug-susceptible Rhizopus oryzae UTHSC 03-299 after 24 to 48 hrs; type: functional
[21] = tested on: Rhizopus arrhizus; assay: Antifungal activity against drug-intermediate Rhizopus oryzae UTHSC 07-365 after 24 to 48 hrs; type: functional
[22] = tested on: Rhizopus arrhizus; assay: Antifungal activity against drug-susceptible Rhizopus oryzae UTHSC 06-731 after 24 to 48 hrs; type: functional
[23] = tested on: Rhizopus arrhizus; assay: Antifungal activity against drug-susceptible Rhizopus oryzae UTHSC 05-3111 by broth microdilution method; type: functional; summary of the method: as §3
[24] = tested on: Rhizopus arrhizus; assay: Antifungal activity against drug-susceptible Rhizopus oryzae UTHSC 06-3827 by broth microdilution method; type: functional; summary of the method: as §3
[25] = tested on: Rhizopus arrhizus; assay: Antifungal activity against drug-susceptible Rhizopus oryzae UTHSC 03-112 after 24 to 48 hrs; type: functional
[26] = tested on: Rhizopus arrhizus; assay: Antifungal activity against drug-susceptible Rhizopus oryzae UTHSC 05-1502 by broth microdilution method; type: functional; summary of the method: as §2
[27] = tested on: Rhizopus arrhizus; assay: Antifungal activity against drug-susceptible Rhizopus oryzae UTHSC 03-3110 after 24 to 48 hrs; type: functional; summary of the method: as §1
[28] = tested on: Rhizopus arrhizus; assay: Antifungal activity against drug-intermediate Rhizopus oryzae UTHSC 03-285 by broth microdilution method; type: functional; summary of the method: as §5
[29] = tested on: Rhizopus arrhizus; assay: Antifungal activity against drug-susceptible Rhizopus oryzae UTHSC 03-547 by broth microdilution method; type: functional; summary of the method: as §2
[30] = tested on: Rhizopus arrhizus; assay: Antifungal activity against drug-susceptible Rhizopus oryzae UTHSC 03-511 infected in OF1 mouse assessed as reduction in kidney fungal load at 10-30 mg/kg, po bid; type: functional, organism-based
Summary of the method: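 Immunosuppressed male OF1 mice (cyclophosphamide 200 mg/kg i.p. plus 5-fluorouracil 150 mg/kg i.v., day −1) infected i.v. with 2 × 10^4 CFU; oral gavage twice daily from 24 h post-challenge; 10 mice/group killed day 4; kidneys homogenized in 2 ml saline, 10-fold dilutions plated on potato dextrose agar, 24 h at 35°C for CFU.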

[31] = tested on: Rhizopus arrhizus; assay: Antifungal activity against drug-susceptible Rhizopus oryzae UTHSC 03-299 by broth microdilution method; type: functional; summary of the method: as §2
[32] = tested on: Rhizopus arrhizus; assay: Antifungal activity against drug-susceptible Rhizopus oryzae UTHSC 04-1241 at 5 ug by disk diffusion assay; type: functional; conditions: read-out: DIZ
Summary of the method: (§7)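 Neo-Sensitabs tablet diffusion on Mueller-Hinton agar, following guidelines for molds; 9 mm tablets containing 5 µg posaconazole; inhibition zone diameter measured in mm; zone breakpoints applied at 24 h.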

[33] = tested on: Rhizopus arrhizus; assay: Antifungal activity against drug-susceptible Rhizopus oryzae UTHSC 03-511 at 5 ug by disk diffusion assay; type: functional; conditions: read-out: DIZ; summary of the method: as §7
[34] = tested on: Rhizopus arrhizus; assay: Antifungal activity against drug-susceptible Rhizopus oryzae UTHSC 06-89 infected in OF1 mouse assessed as increase in mouse survival at 20-30 mg/kg, po bid treated 24 hrs after fungal infection; type: functional, organism-based
[35] = tested on: Rhizopus arrhizus; assay: Antifungal activity against drug-susceptible Rhizopus oryzae UTHSC 05-3580 by broth microdilution method; type: functional; summary of the method: as §3
[36] = tested on: Rhizopus arrhizus; assay: Antifungal activity against drug-susceptible Rhizopus oryzae UTHSC 04-443 after 24 to 48 hrs; type: functional; summary of the method: as §1
[37] = tested on: Rhizopus arrhizus; assay: Antifungal activity against drug-susceptible Rhizopus oryzae UTHSC 04-2459 after 24 to 48 hrs; type: functional; summary of the method: as §1
[38] = tested on: Rhizopus arrhizus; assay: Antifungal activity against drug-susceptible Rhizopus oryzae UTHSC 03-3110 by broth microdilution method; type: functional; summary of the method: as §2
[39] = tested on: Rhizopus arrhizus; assay: Antifungal activity against drug-susceptible Rhizopus oryzae UTHSC 06-89 at 5 ug by disk diffusion assay; type: functional; conditions: read-out: DIZ
[40] = tested on: Rhizopus arrhizus; assay: Antifungal activity against drug-susceptible Rhizopus oryzae UTHSC 03-112 at 5 ug by disk diffusion assay; type: functional; conditions: read-out: DIZ; summary of the method: as §4
[41] = tested on: Rhizopus arrhizus; assay: Antifungal activity against drug-susceptible Rhizopus oryzae UTHSC 412-546 by broth microdilution method; type: functional
[42] = tested on: Rhizopus arrhizus; assay: Antifungal activity against drug-susceptible Rhizopus oryzae UTHSC 06-1301 by broth microdilution method; type: functional; summary of the method: as §3

CC[C@@H]([C@H](C)O)n1ncn(-c2ccc(N3CCN(c4ccc(OC[C@@H]5CO[C@@](Cn6cncn6)(c6ccc(F)cc6F)C5)cc4)CC3)cc2)c1=O [POSACONAZOLE]
MFC [1]: 1 µg/mL (≈ 1.43 µM) | MIC [2]: 0.25 µg/mL (≈ 0.357 µM) | MIC [3]: 0.25 µg/mL (≈ 0.357 µM) | zone of inhibition at 5 µg/disc [4]: 15 mm | MFC [5]: 0.5 µg/mL (≈ 0.713 µM) | MIC [6]: 0.5 µg/mL (≈ 0.713 µM) | MFC [7]: > 16 µg/mL | MIC [8]: 0.25 µg/mL (≈ 0.357 µM) | MFC [9]: 0.5 µg/mL (≈ 0.713 µM) | zone of inhibition at 5 µg/disc [10]: 25 mm | MFC [11]: 2 µg/mL (≈ 2.85 µM) | MFC [12]: 16 µg/mL (≈ 22.8 µM) | MFC [13]: > 16 µg/mL | MFC [14]: 4 µg/mL (≈ 5.71 µM) | MIC [15]: 1 µg/mL (≈ 1.43 µM) | zone of inhibition at 5 µg/disc [16]: 17 mm | MIC [17]: 1 µg/mL (≈ 1.43 µM) | zone of inhibition at 5 µg/disc [18]: 25 mm | MIC [19]: 2 µg/mL (≈ 2.85 µM) | MFC [20]: > 16 µg/mL | MFC [21]: 16 µg/mL (≈ 22.8 µM) | MFC [22]: 0.5 µg/mL (≈ 0.713 µM) | MIC [23]: 0.25 µg/mL (≈ 0.357 µM) | MIC [24]: 1 µg/mL (≈ 1.43 µM) | MFC [25]: 1 µg/mL (≈ 1.43 µM) | MIC [26]: 0.5 µg/mL (≈ 0.713 µM) | MFC [27]: 1 µg/mL (≈ 1.43 µM) | MIC [28]: 2 µg/mL (≈ 2.85 µM) | MIC [29]: 0.25 µg/mL (≈ 0.357 µM) | Activity [30]: Active | MIC [31]: 1 µg/mL (≈ 1.43 µM) | zone of inhibition at 5 µg/disc [32]: 22 mm | zone of inhibition at 5 µg/disc [33]: 22 mm | Activity [34]: Active | MIC [35]: 0.5 µg/mL (≈ 0.713 µM) | MFC [36]: 1 µg/mL (≈ 1.43 µM) | MFC [37]: 0.5 µg/mL (≈ 0.713 µM) | MIC [38]: 1 µg/mL (≈ 1.43 µM) | zone of inhibition at 5 µg/disc [39]: 23 mm | zone of inhibition at 5 µg/disc [40]: 20 mm | MIC [41]: 1 µg/mL (≈ 1.43 µM) | MIC [42]: 0.5 µg/mL (≈ 0.713 µM)
